Test results: ChEMBL document CHEMBL1142454, “Synthesis and evaluation of novel 4-amino-4,6-androstadiene-3,17-dione: an analog of formestane” (2008)

Tested on: IGROV-1
Assay: Antitumor activity against human IGROV1 cells assessed as reduction of cell growth at 10 uM after 48 hrs by SRB assay
Format: functional
Set-up: scale not given: the % may be the effect or the level left
Method in brief: (§1)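 NCI 60-cell-line primary screen, single dose 10^-5 M (final). Cells grown in RPMI 1640 with 5% FBS and 2 mM L-glutamine, seeded at 5000–40,000 cells/well and preincubated 24 h at 37 °C, 5% CO2. Compound is dissolved in DMSO, diluted in medium with gentamicin, and exposed 48 h. Cells are fixed with 10% TCA (final) and stained with 0.4% SRB; absorbance is read at 515 nm. Readout is growth percentage.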

Row | SMILES | Activity [%]
1 | C[C@]12CCC(=O)C(Oc3ccccc3)=C1CC[C@@H]1[C@@H]2CC[C@]2(C)C(=O)CC[C@@H]12 | 55.73

Tested on: T47D
Assay: Antitumor activity against human T47D cells assessed as reduction of cell growth at 10 uM after 48 hrs by SRB assay
Format: functional
Set-up: scale not given: the % may be the effect or the level left
Method in brief: (§2)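 NCI-60 one-dose primary screen at 10^-5 M final. Cells grown in RPMI 1640 with 5% FBS and 2 mM L-glutamine, plated at 5000–40,000 cells/well and preincubated 24 h at 37 °C, 5% CO2. Drug stocks in DMSO, diluted in medium with gentamicin. Exposure 48 h, then fixed in situ with TCA (10% final) for 60 min at 4 °C. Stained with 0.4% SRB in 1% acetic acid, bound dye solubilized in 10 mM trizma base, absorbance read at 515 nm. Reported as mean growth percent; negative values indicate cell kill.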

Row | SMILES | Activity [%]
2 | C[C@]12CCC(=O)C(Oc3ccccc3)=C1CC[C@@H]1[C@@H]2CC[C@]2(C)C(=O)CC[C@@H]12 | 116.7

Tested on: MCF7
Assay: Antitumor activity against human MCF7 cells assessed as reduction of cell growth at 10 uM after 48 hrs by SRB assay
Format: functional
Set-up: scale not given: the % may be the effect or the level left
Method in brief: as §1

Row | SMILES | Activity [%]
3 | C[C@]12CCC(=O)C(Oc3ccccc3)=C1CC[C@@H]1[C@@H]2CC[C@]2(C)C(=O)CC[C@@H]12 | 103.22

Tested on: not listed separately
Assay: Antitumor activity against human Hs 578T cells assessed as reduction of cell growth at 10 uM after 48 hrs by SRB assay
Format: functional
Set-up: scale not given: the % may be the effect or the level left
Method in brief: as §1

Row | SMILES | Activity [%]
4 | C[C@]12CCC(=O)C(Oc3ccccc3)=C1CC[C@@H]1[C@@H]2CC[C@]2(C)C(=O)CC[C@@H]12 | 103.5

Tested on: BT-549
Assay: Antitumor activity against human BT-549 cells assessed as reduction of cell growth at 10 uM after 48 hrs by SRB assay
Format: functional
Set-up: scale not given: the % may be the effect or the level left
Method in brief: as §1

Row | SMILES | Activity [%]
5 | C[C@]12CCC(=O)C(Oc3ccccc3)=C1CC[C@@H]1[C@@H]2CC[C@]2(C)C(=O)CC[C@@H]12 | 110.1

Tested on: SW-620
Assay: Antitumor activity against human SW620 cells assessed as reduction of cell growth at 10 uM after 48 hrs by SRB assay
Format: functional
Set-up: scale not given: the % may be the effect or the level left
Method in brief: as §2

Row | SMILES | Activity [%]
6 | C[C@]12CCC(=O)C(Oc3ccccc3)=C1CC[C@@H]1[C@@H]2CC[C@]2(C)C(=O)CC[C@@H]12 | 120.45

Tested on: KM12
Assay: Antitumor activity against human KM12 cells assessed as reduction of cell growth at 10 uM after 48 hrs by SRB assay
Format: functional
Set-up: scale not given: the % may be the effect or the level left
Method in brief: as §1

Row | SMILES | Activity [%]
7 | C[C@]12CCC(=O)C(Oc3ccccc3)=C1CC[C@@H]1[C@@H]2CC[C@]2(C)C(=O)CC[C@@H]12 | 115.72

Tested on: HCT-15
Assay: Antitumor activity against human HCT-15 cells assessed as reduction of cell growth at 10 uM after 48 hrs by SRB assay
Format: functional
Set-up: scale not given: the % may be the effect or the level left
Method in brief: as §1

Row | SMILES | Activity [%]
8 | C[C@]12CCC(=O)C(Oc3ccccc3)=C1CC[C@@H]1[C@@H]2CC[C@]2(C)C(=O)CC[C@@H]12 | 94.74

Tested on: COLO 205
Assay: Antitumor activity against human COLO205 cells assessed as reduction of cell growth at 10 uM after 48 hrs by SRB assay
Format: functional
Set-up: scale not given: the % may be the effect or the level left
Method in brief: as §1

Row | SMILES | Activity [%]
9 | C[C@]12CCC(=O)C(Oc3ccccc3)=C1CC[C@@H]1[C@@H]2CC[C@]2(C)C(=O)CC[C@@H]12 | 115.44

Tested on: NCI-H522
Assay: Antitumor activity against human NCI-H522 cells assessed as reduction of cell growth at 10 uM after 48 hrs by SRB assay
Format: functional
Set-up: scale not given: the % may be the effect or the level left
Method in brief: as §1

Row | SMILES | Activity [%]
10 | C[C@]12CCC(=O)C(Oc3ccccc3)=C1CC[C@@H]1[C@@H]2CC[C@]2(C)C(=O)CC[C@@H]12 | 87.31

Tested on: NCI-H460
Assay: Antitumor activity against human NCI-H460 cells assessed as reduction of cell growth at 10 uM after 48 hrs by SRB assay
Format: functional
Set-up: scale not given: the % may be the effect or the level left
Method in brief: as §1

Row | SMILES | Activity [%]
11 | C[C@]12CCC(=O)C(Oc3ccccc3)=C1CC[C@@H]1[C@@H]2CC[C@]2(C)C(=O)CC[C@@H]12 | 77.42

Tested on: NCI-H322M
Assay: Antitumor activity against human NCI-H322M cells assessed as reduction of cell growth at 10 uM after 48 hrs by SRB assay
Format: functional
Set-up: scale not given: the % may be the effect or the level left
Method in brief: as §1

Row | SMILES | Activity [%]
12 | C[C@]12CCC(=O)C(Oc3ccccc3)=C1CC[C@@H]1[C@@H]2CC[C@]2(C)C(=O)CC[C@@H]12 | 106.72

Tested on: NCI-H226
Assay: Antitumor activity against human NCI-H226 cells assessed as reduction of cell growth at 10 uM after 48 hrs by SRB assay
Format: functional
Set-up: scale not given: the % may be the effect or the level left
Method in brief: as §1

Row | SMILES | Activity [%]
13 | C[C@]12CCC(=O)C(Oc3ccccc3)=C1CC[C@@H]1[C@@H]2CC[C@]2(C)C(=O)CC[C@@H]12 | 96.55

Tested on: HOP-92
Assay: Antitumor activity against human HOP-92 cells assessed as reduction of cell growth at 10 uM after 48 hrs by SRB assay
Format: functional
Set-up: scale not given: the % may be the effect or the level left
Method in brief: as §1

Row | SMILES | Activity [%]
14 | C[C@]12CCC(=O)C(Oc3ccccc3)=C1CC[C@@H]1[C@@H]2CC[C@]2(C)C(=O)CC[C@@H]12 | 87.06

Tested on: EKVX
Assay: Antitumor activity against human EKVX cells assessed as reduction of cell growth at 10 uM after 48 hrs by SRB assay
Format: functional
Set-up: scale not given: the % may be the effect or the level left
Method in brief: as §1

Row | SMILES | Activity [%]
15 | C[C@]12CCC(=O)C(Oc3ccccc3)=C1CC[C@@H]1[C@@H]2CC[C@]2(C)C(=O)CC[C@@H]12 | 104.06

Tested on: A549
Assay: Antitumor activity against human A549/ATCC cells assessed as reduction of cell growth at 10 uM after 48 hrs by SRB assay
Format: functional
Set-up: scale not given: the % may be the effect or the level left
Method in brief: as §1

Row | SMILES | Activity [%]
16 | C[C@]12CCC(=O)C(Oc3ccccc3)=C1CC[C@@H]1[C@@H]2CC[C@]2(C)C(=O)CC[C@@H]12 | 100.25

Tested on: SF-539
Assay: Antitumor activity against human SF-539 cells assessed as reduction of cell growth at 10 uM after 48 hrs by SRB assay
Format: functional
Set-up: scale not given: the % may be the effect or the level left
Method in brief: as §1

Row | SMILES | Activity [%]
17 | C[C@]12CCC(=O)C(Oc3ccccc3)=C1CC[C@@H]1[C@@H]2CC[C@]2(C)C(=O)CC[C@@H]12 | 106.75

Tested on: SNB-75
Assay: Antitumor activity against human SNB75 cells assessed as reduction of cell growth at 10 uM after 48 hrs by SRB assay
Format: functional
Set-up: scale not given: the % may be the effect or the level left
Method in brief: as §1

Row | SMILES | Activity [%]
18 | C[C@]12CCC(=O)C(Oc3ccccc3)=C1CC[C@@H]1[C@@H]2CC[C@]2(C)C(=O)CC[C@@H]12 | 91.11

Tested on: U-251
Assay: Antitumor activity against human U251 cells assessed as reduction of cell growth at 10 uM after 48 hrs by SRB assay
Format: functional
Set-up: scale not given: the % may be the effect or the level left
Method in brief: as §2

Row | SMILES | Activity [%]
19 | C[C@]12CCC(=O)C(Oc3ccccc3)=C1CC[C@@H]1[C@@H]2CC[C@]2(C)C(=O)CC[C@@H]12 | 91.35
